# “And” between values parts separate entries of the source, which are not always exact repeats. Equal entries are not always repeated.
# Experiments:
# Canis familiaris [1] = species on record: Canis familiaris; test: Maximum percent change in conduction time (CT) at 10 uM concentration tested on Canine ventricular muscle fibre; assay type: functional, Canis lupus familiaris, Muscle tissue
# Outline: (§1)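 Canine right ventricular papillary muscle strips were superfused at 36 ± 0.5 °C with saline gassed with 95% O2/5% CO2. Diastolic threshold was found with 2-ms stimuli at 4000 ms cycle length, then pacing at 4× threshold for 60 min equilibration. FRP was measured at 1000 ms cycle length by S1-S2 premature stimulus after every tenth S1. Conduction time came from a bipolar electrogram. Various compound concentrations were tested, one compound per strip, with vehicle controls. Percent change from control was taken at 10 µM, or the maximum change with its concentration; for N ≥ 3, mean with range.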
# Canis familiaris [2] = species on record: Canis familiaris; test: Maximum percent change in functional refractory period (FRP) at 100 uM on Canine ventricular muscle fibre.; set-up: species or system Canis lupus familiaris, Muscle tissue; outline: as §1
# Canis familiaris [3] = species on record: Canis familiaris; test: Percent change from control in conduction time (CT) at 10 uM concentration tested on Canine ventricular muscle fibre.; M is minimal(<10% change in CT); assay type: functional; details: Canis lupus familiaris, Muscle tissue; outline: as §1
# Canis familiaris [4] = species on record: Canis familiaris; test: Maximum percent change in conduction time (CT) at 1 uM concentration tested on Canine ventricular muscle fibre; assay type: functional, Canis lupus familiaris, Muscle tissue; outline: as §1
# Canis familiaris [5] = species on record: Canis familiaris; test: Maximum percent change in repolarization at 10 uM concentration on Canine Purkinje fibers.; assay type: functional, Canis lupus familiaris, Purkinje fiber
# Outline: (§2)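 Isolated canine Purkinje fibers were superfused with physiological saline gassed with 95% O2/5% CO2 (pH 7.35–7.40) at 36 ± 0.5 °C. Paced at 1.0 Hz with 2-ms pulses at twice diastolic threshold. After up to 1 h stabilization, compounds were tested over 10^-8 to 10^-3 M, 30 min per concentration, one compound per fiber, with vehicle controls. Intracellular microelectrodes (3 M KCl) recorded Vmax and APD95; maximum percent change from control is reported with its concentration.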
# Canis familiaris [6] = species on record: Canis familiaris; test: Percent change from control in the rate of rise of phase 0 of the action potential at 10 uM concentration on Canine Purkinje fibers.; value ranges from -32-3; set-up: species or system Canis lupus familiaris, Purkinje fiber; details: dog, in vitro
# Canis familiaris [7] = species on record: Canis familiaris; test: (§3) Maximum Percent change from control in the rate of rise of phase 0 of the action potential at 100 uM concentration on Canine Purkinje fibers.; set-up: species or system Canis lupus familiaris, Purkinje fiber; outline: as §2
# Cavia porcellus [8] = species on record: Cavia porcellus; test: Concentration of compound ( ) which gives a 20% decrease in contractile force was tested on papillary muscle of guinea pig, activity was expressed as EC-20.; assay type: functional; details: Muscle tissue
# Outline: (§4)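 Contractile force measured in an isolated cardiac muscle preparation. Value is the concentration giving a 20% decrease in force of contraction. NR marks that this decrease was not reached. Values come from individual experiments; for N ≥ 3, the mean is given with the range.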
# Canis familiaris [9] = species on record: Canis familiaris; test: Maximum percent change in conduction time (CT) at 100 uM concentration tested on Canine ventricular muscle fibre; assay type: functional, Canis lupus familiaris, Muscle tissue; outline: as §1
# Canis familiaris [10] = species on record: Canis familiaris; test: Maximum percent change in repolarization at 100 uM concentration on Canine Purkinje fibers.; assay type: functional, Canis lupus familiaris, Purkinje fiber; outline: as §2
# Canis familiaris [11] = species on record: Canis familiaris; test: Maximum percent change in repolarization at 30 uM concentration on Canine Purkinje fibers.; assay type: functional, Canis lupus familiaris, Purkinje fiber; outline: as §2
# Canis familiaris [12] = species on record: Canis familiaris; test: Maximum percent change in functional refractory period (FRP) at 0.1 uM on Canine ventricular muscle fibre.; set-up: species or system Canis lupus familiaris, Muscle tissue; outline: as §1
# Canis familiaris [13] = species on record: Canis familiaris; test: Percent change from control in the functional refractory period (FRP) at 10 uMconc. on Canine ventricular muscle fibre.; value ranges from -4-17; set-up: species or system Canis lupus familiaris, Muscle tissue
# Canis familiaris [14] = species on record: Canis familiaris; test: Percent change in repolarization at 10 Purkinje fibers.; value ranges from 0-25; assay type: functional, Canis lupus familiaris, Purkinje fiber
# Outline: (§5)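 Canine Purkinje fibers were held in oxygenated (95% O2–5% CO2) physiological saline, pH 7.35–7.40, at 36 ± 0.5 °C and paced at 1.0 Hz with 2-ms pulses at twice diastolic threshold. Intracellular microelectrodes (3 M KCl) recorded Vmax and APD95 simultaneously. After up to 1 h of stabilization, compounds were tested from 10^-8 to 10^-3 M with 30 min per concentration. One compound per fiber, with vehicle controls. For N ≥ 3, values are the mean with the range.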
# Canis familiaris [15] = species on record: Canis familiaris; test: as §3; assay type: organism-based, Canis lupus familiaris, Purkinje fiber; details: dog, in vitro; outline: as §2
# Canis familiaris [16] = species on record: Canis familiaris; test: Maximum Percent change from control in the rate of rise of phase 0 of the action potential at 10 uM concentration on Canine Purkinje fibers.; assay type: functional, Canis lupus familiaris, Purkinje fiber; details: dog, in vitro; outline: as §2
# Canis familiaris [17] = species on record: Canis familiaris; test: Maximum Percent change from control in the rate of rise of phase 0 of the action potential at 30 uM concentration on Canine Purkinje fibers.; set-up: species or system Canis lupus familiaris, Purkinje fiber; details: dog, in vitro; outline: as §2
# Canis familiaris [18] = species on record: Canis familiaris; test: Percent change from control in the functional refractory period (FRP) at 10 uM conc. on Canine ventricular muscle fibre.; set-up: species or system Canis lupus familiaris, Muscle tissue; outline: as §1
# Cavia porcellus [19] = species on record: Cavia porcellus; test: Concentration of compound which gives a 20% decrease in contractile force was tested from individual experiments on papillary muscle of guinea pig, activity was expressed as EC-20.; assay type: functional; details: Muscle tissue; outline: as §4
# Canis familiaris [20] = species on record: Canis familiaris; test: Percent change from control in the rate of rise of phase 0 of the action potential at 10 uM concentration on Canine Purkinje fibers.; set-up: species or system Canis lupus familiaris, Purkinje fiber; details: dog
# Canis familiaris [21] = species on record: Canis familiaris; test: Percent change in repolarization at 10 Purkinje fibers.; value ranges from 9-18; assay type: functional, Canis lupus familiaris, Purkinje fiber; outline: as §5
# Canis familiaris [22] = species on record: Canis familiaris; test: Maximum percent change in functional refractory period(FRP) of compound (30 uM) was tested on Canine ventricular muscle fibre.; set-up: species or system Canis lupus familiaris, Muscle tissue; outline: as §1
# Cavia porcellus [23] = species on record: Cavia porcellus; test: Concentration of compound which gives a 20% decrease in contractile force was tested on papillary muscle of guinea pig, activity was expressed as EC-20.; assay type: functional; details: Muscle tissue; outline: as §4
# Canis familiaris [24] = species on record: Canis familiaris; test: Percent change in repolarization at 10 Purkinje fibers.; assay type: functional, Canis lupus familiaris, Purkinje fiber; outline: as §5
# Canis familiaris [25] = species on record: Canis familiaris; test: Percent change from control in conduction time (CT) at 10 uM concentration tested on Canine ventricular muscle fibre.; assay type: functional, Canis lupus familiaris, Muscle tissue; outline: as §1
# [26] = Maximum Percent change from control in the rate of rise of phase 0 of the action potential at 30 uM concentration on Canine Purkinje fibers; CB is conduction block.; assay type: functional, tissue-based; details: Purkinje fiber; outline: as §2
# Canis familiaris [27] = species on record: Canis familiaris; test: Percent change in repolarization at 10 Purkinje fibers.; value ranges from -23-17; assay type: functional, Canis lupus familiaris, Purkinje fiber; outline: as §5
# Canis familiaris [28] = species on record: Canis familiaris; test: Maximum percent change in functional refractory period (FRP) at 100 uM on Canine ventricular muscle fibre.; value ranges from 5-18; set-up: species or system Canis lupus familiaris, Muscle tissue; outline: as §1
# Canis familiaris [29] = species on record: Canis familiaris; test: Percent change in conduction time (CT) at 10 uM concentration tested on Canine ventricular muscle fibre; value ranges from -14-6; assay type: functional, Canis lupus familiaris, Muscle tissue
# Canis familiaris [30] = species on record: Canis familiaris; test: Percent change from control in the functional refractory period (FRP) at 10 uM conc. on Canine ventricular muscle fibre.; value ranges from -5-3; set-up: species or system Canis lupus familiaris, Muscle tissue; outline: as §1
# Canis familiaris [31] = species on record: Canis familiaris; test: Percent change from control in the rate of rise of phase 0 of the action potential at 10 uM concentration on Canine Purkinje fibers.; value ranges from -13 - -2; assay type: organism-based, Canis lupus familiaris, Purkinje fiber; details: dog, in vitro
# Canis familiaris [32] = species on record: Canis familiaris; test: Percent change in repolarization at 10 Purkinje fibers.; value ranges from -5 - 5; assay type: functional, Canis lupus familiaris, Purkinje fiber; outline: as §5
# Canis familiaris [33] = species on record: Canis familiaris; test: Maximum percent change in repolarization at 0.1 uM concentration on Canine Purkinje fibers.; assay type: functional, Canis lupus familiaris, Purkinje fiber; outline: as §2
# Canis familiaris [34] = species on record: Canis familiaris; test: Percent change from control in the rate of rise of phase 0 of the action potential at 10 uM concentration on Canine Purkinje fibers.; value ranges from -36.0-1.0; set-up: species or system Canis lupus familiaris, Purkinje fiber; details: dog, in vitro
# Cavia porcellus [35] = species on record: Cavia porcellus; test: Concentration of compound which gives a 20% decrease in contractile force was tested from individual experiment on papillary muscle of guinea pig, activity was expressed as EC-20.; NR is not reached.; assay type: functional; details: Muscle tissue; outline: as §4
# Canis familiaris [36] = species on record: Canis familiaris; test: Percent change in functional refractory period (FRP) at 10 uM on Canine ventricular muscle fibre.; set-up: species or system Canis lupus familiaris, Muscle tissue
# Canis familiaris [37] = species on record: Canis familiaris; test: Maximum percent change in repolarization at 1 uM concentration on Canine Purkinje fibers.; assay type: functional, Canis lupus familiaris, Purkinje fiber; outline: as §2
# Canis familiaris [38] = species on record: Canis familiaris; test: Percent change in repolarization at 10 Purkinje fibers; value ranges from 3-4.; assay type: functional, Canis lupus familiaris, Purkinje fiber; outline: as §5
Compound,CT (Canis familiaris [1]),FRP (Canis familiaris [2]),CT (Canis familiaris [3]),CT (Canis familiaris [4]),APD95 (Canis familiaris [5]),EC20 (Cavia porcellus [8]),CT (Canis familiaris [9]),APD95 (Canis familiaris [10]),APD95 (Canis familiaris [11]),Vmax (Canis familiaris [15]),Vmax (Canis familiaris [16]),Vmax (Canis familiaris [17]),FRP (Canis familiaris [18]),Vmax (Canis familiaris [20]; in vitro),EC20 (Cavia porcellus [23]),other results
CCN(CC)CCCNC(=O)c1[nH]c(C)c(C)c1C,-9%,28%,Minimal,6%,7%,50 µM,8%,-5%,26%,–,–,–,–,–,–,Vmax (Canis familiaris [6]): -14.3%; Vmax (uM) (Canis familiaris [7]): -15%; FRP (Canis familiaris [12]): 4%; FRP (Canis familiaris [13]): 5.7%; APD95 (Canis familiaris [14]): 8.3%
CCN(CC)CCNC(=O)c1cc2ccccc2[nH]1,–,24%,Minimal,–,16% and 18%,–,15%,-24%,–,-35%,5%,-6%,15%,-2.3%,–,EC20 (Cavia porcellus [19]): 16 µM; APD95 (Canis familiaris [21]): 14.3%
CCN(CC)CCNC(=O)c1c(C)[nH]c(C)c1C,-8%,–,Minimal,–,–,–,–,-5%,–,-45%,–,–,1%,–,30 µM,FRP (Canis familiaris [22]): 6%; Vmax (Canis familiaris [20]; in vivo): -18%; APD95 (Canis familiaris [24]): 2%
CCN(CC)CCNC(=O)c1cc2cccc(OCc3ccccc3)c2[nH]1,–,10%,–,–,17%,–,4%,–,-25%,–,-30%,-66%,2%,-37.7%,6 µM,CT (Canis familiaris [25]): -13%; Vmax [26]: Conduction block; APD95 (Canis familiaris [27]): -7%
CCN(CC)CCNC(=O)c1cc2cccc(O)c2[nH]1,-14%,–,–,-3%,5%,30 µM,16%,-28%,-9%,-35%,–,-19%,–,–,–,FRP (Canis familiaris [28]): 10%; CT (Canis familiaris [29]): -3.3%; FRP (Canis familiaris [30]): -1%; Vmax (Canis familiaris [31]): -7%; APD95 (Canis familiaris [32]): 0.7%
CCN(CC)CCCNC(=O)c1c(C)[nH]c(C)c1C,–,16%,Minimal,-3%,4%,–,–,–,–,-37%,–,-14%,–,–,–,APD95 (Canis familiaris [33]): 5%; Vmax (Canis familiaris [34]): -13%; EC20 (Cavia porcellus [35]): Not reached; FRP (Canis familiaris [36]): 4%; APD95 (Canis familiaris [37]): 6%; APD95 (Canis familiaris [38]): 3.7%

# Reference: ChEMBL document CHEMBL1124429, “Heterocyclic analogues of benzamide antiarrhythmic agents” (J Med Chem, 1989)
